# Reference: the array DNA melting data of Ke et al. (doi:10.1101/2024.01.08.574731)
# Columns and labels:
# [1] = folding enthalpy; higher = less favourable; fluorescence melt of hairpins on a sequencing array, two-state fit; details: sodium 0.088 M
# Summary of the method: (§1)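 Library hairpins on a sequenced MiSeq flow cell carried annealed Cy3 and quencher oligos, and their Cy3 fluorescence was imaged in 50 mM Na-HEPES pH 8.0 with 25 mM NaCl, in 2.5 °C steps up to 60 °C. Signals were normalised to Cy3 before quenching and to control constructs. Melting temperature and folding enthalpy were obtained from bootstrapped two-state fits, combined by inverse-variance weighting across four replicates, and the fitted temperatures were then raised by 9.35 °C to match UV melts.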
# [2] = melting temperature; fluorescence melt of hairpins on a sequencing array, two-state fit, raised by 9.35 °C to match UV melts; details: sodium 0.088 M
# Summary of the method: as §1
Sequence,folding enthalpy [1] [kcal/mol],Tm [2] [°C]
GTTGCGGGAAACTGCGAC ((.((.(....).)).)),-11,38
GCGCGACCGAAAGGTCGC (((..(((....)))))),-5.08,68.5
GATCAATTTATTGATC ((((((....)))))),-52.4,54.2
GTTGAAGGAAACCTCAAC (((((.(....).))))),-31,36
GATCTTTGAGAAGATC ((((((....)))))),-31.6,46
GCGGCCGCGAAAGCGCGC (((..(((....)))))),-11.6,59.5
GGTGAGTCGAAAGACACC (((..(((....)))))),-17.9,39.5
GCCATTGGAAACAGTGGC ((((.((....)).)))),-45.3,50.7
GCGTACGAAAGTAGCCGC ((((((....)))..))),-14.4,51.2
GAGGGTGGAAACGTCCTC ((((..(....)..)))),-23.9,35.1
GATCAAAGATTGATC ((((((...)))))),-27.5,36.1
GATCGAACCATCGATC ((((((....)))))),-41.6,50.4
GACATGCGAAAGCACGTC (((.(((....))).))),-26.3,52.4
GCTCGGCGAAAGCTGGGC ((.(.((....)).).)),-26.2,60.9
GCAGACGAAAGTCCCTGC ((((((....)))..))),-14.8,32.9
GCGACGACGAAAGTCCGC (((..(((....)))))),-24.7,51.4
GACCTAGCGAAAGCTGTC (((..(((....)))))),-11.6,33
GAATTACGAAAGTATTC (((.(((....)))))),-13.5,31.1
GAAGAGGGAAACTTCTTC (((((.(....).))))),-30.1,41
GCGTTAGCGAAAGCTCGC (((..(((....)))))),-12.5,44.2
GGGGGCGAAAGCCGACCC ((((((....)))..))),-15.1,54
GCTGAGCGAAAGCCGAGC (((..((....))..))),-17.2,48.7
GCATGCCCGAAAGGGTGC (((..(((....)))))),-14.3,44.4

Sequence,folding enthalpy [1] [kcal/mol],Tm [2] [°C]
GCACTAGGAAACTAGTGC (((((((....))))))),-36.2,62.8
CGTAACGGAAACGTCACG (((.(((....))).))),-31.7,41.9
GGGTTGGGAAACCAGTCC ((..(((....)))..)),-16.4,38
GCGATAACGAAAGTTCGC (((..(((....)))))),-28.2,51.1
GATCAGATAGCTGATC ((((((....)))))),-38,46.8
GAGCGCGGAAACGCGCCC (.(((((....))))).),-5.64,59.7
GATCTGAGCGCAGATC ((((((....)))))),-24.7,48.5
GCAATGGGAAACCATTGC (((((((....))))))),-39.2,66.2
GTTAAAGGAAACTTTAAC (((((((....))))))),-34.6,46.6
GGATGCCGAAAGGCTTCC (((.(((....))).))),-28.6,60.3
GTTGTGCCGAAAGGCAAC (((..(((....)))))),-19.6,53
AGGTAGAAATACCT (((((....))))),-14.5,33.5
GCCGTAACGAAAGTTGGC (((..(((....)))))),-20.9,49.4
GCTCGTGGAAACGTGAGC ((((..(....)..)))),-21.3,46.2
ACGATGAAAATCGT (((((....))))),-19,51
GGCTGCCGAAAGGCCGCC (((.(((....))).))),-18.5,65
GTCAAAGGAAACTTTGAC (((((((....))))))),-44.9,55.8
GCGGACTTCCGC ((((....)))),-23.2,57.4
GGCGCTGGAAACAGTGCC (((.(((....))).))),-49.2,62.6
GCATCCGGAAACGGATAC (.(((((....))))).),-16.9,39.7
GATCCTTATCAGGATC ((((((....)))))),-33.2,51
GCAATAGGAAACCATTGC (((((.(....).))))),-28,39.2
GCGCTGCGAAAGCACGGC ((..(((....)))..)),-15.1,51.5
